The values that follow come from ChEMBL document CHEMBL1135805 (J Med Chem, 2002).

The test system of experiment [1] is Breast cancer cell line. Description: Concentration that reduces difference in reversal of [3H]VBL accumulation between MDA-435/LCC6 and MDA-435/LCC6-MDRI cells by 50%. It counts as functional, cell-based. Particulars: Homo sapiens. In a few lines:
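They were then given test compound at five concentrations plus DOX (4 μM) or [³H] VBL (5 nM) for 3 h, in triplicate, and washed with ice-cold 0.15 M NaCl. Values were corrected for cell number. EC50 is the concentration halving the accumulation difference between the two lines, interpolated from dose-response curves. Mean ± SE, ≥3 experiments.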

Experiment [2] can be described thus: Potency relative to progesterone in reversing of [3H]- VBL accumulation in MDA-435/LCC6 (Pgp-negative) cells. It counts as functional, Homo sapiens. In outline:
(§1)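 Test compound at five concentrations was added with DOX (4 μM) or [³H] VBL (5 nM) for 3 h, in triplicate. Cells were washed in ice-cold 0.15 M NaCl. DOX was measured fluorometrically after TCA extraction and VBL by scintillation, both normalized to cell number. Pgp-specific EC50 values were corrected for these effects.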

Experiment [3] can be described thus: Growth inhibitory activity on MDA-435/LCC6 ([…]) human breast cancer cells. It counts as functional, cell-based. To be noted: Cancer cell lines. In a few lines: (§2)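 MDA435/LCC6 (Pgp-negative) and MDA435/LCC6^MDR1 (Pgp-positive) cells were plated 24 h, then exposed 5 days to test agents at a range of concentrations in growth medium. Cells were fixed and stained with 0.5% crystal violet in 25% methanol, and dye was eluted in 0.1 M sodium citrate/25% methanol and read at 540 nm. […] Mean ± SE, ≥3 experiments.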

Experiment [4] deals with Breast cancer cell line. Kind of experiment: Concentration that reduces the difference in reversal of DOX accumulation between MDA-435/LCC6 and MDA-435/LCC6-MDRI cells by 50%. To be noted: Homo sapiens. Type of experiment: functional, cell-based. In a few lines: (§3)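 They were then given test compound at five concentrations plus DOX (4 μM) or [³H] VBL (5 nM) for 3 h, in triplicate, and washed with ice-cold 0.15 M NaCl. DOX was extracted in 20% TCA and read by fluorescence (ex 500/em 580 nm); VBL was counted by scintillation. Values were corrected for cell number. EC50 is the concentration halving the accumulation difference between the two lines, interpolated from dose-response curves. […] Mean ± SE, ≥3 experiments.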

Experiment [5] in a line: Effect on reversal of [3H]- VBL accumulation in MDA-435/LCC6 (Pgp-negative) cells. To be noted: Homo sapiens. It counts as functional. In a few lines:
as §1

Experiment [6] concerns Breast cancer cell line. Kind of experiment: Potency relative to progesterone in reducing the difference in reversal of DOX accumulation between MDA-435/LCC6 and MDA-435/LCC6-MDRI cells. Type of experiment: functional, Homo sapiens. In a few lines: as §3
Experiment [7] relates to Breast cancer cell line. Kind of experiment: To estimate the extent of resistance conferred by Pgp, the ratio of IC50 in MDA-435/LCC6-MDR1 and MDA-435/LCC6 cells (relative resistance of Pgp-positive cells) was used. Type of experiment: functional, Homo sapiens. In a few lines:
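Retrovirally MDR1-transduced MDA435/LCC6^MDR1 and parental MDA435/LCC6 cells, 24 h after plating, exposed 5 days to graded agent concentrations. Fixed/stained with 0.5% crystal violet in 25% methanol, dye extracted in 0.1 M sodium citrate/25% methanol, A540. IC50 = concentration halving cell density versus untreated, interpolated.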

A short description of experiment [8]: Potency relative to progesterone in reversing of DOX accumulation in MDA-435/LCC6 (Pgp-negative) cells. Type of experiment: functional, Homo sapiens. In a few lines:
as §1

Experiment [9] in a line: Effect on reversal of DOX accumulation in MDA-435/LCC6 (Pgp-negative) cells. Type of experiment: functional. Particulars: Homo sapiens. In a few lines:
as §1

Experiment [10] concerns Breast cancer cell line. Description: Ratio of effect of compound on VBL accumulation (antiPgp activity) to its intrinsic cellular toxicity;. Type of experiment: functional, Homo sapiens.
Experiment [11] can be described thus: Growth inhibitory activity on MDA-435/LCC6-MDRI ([…]) human breast cancer cells. Type of experiment: functional, cell-based. Particulars: Cancer cell lines. In outline:
as §2

Experiment [12] has as its system Breast cancer cell line. Description: Ratio of effect of compound on DOX accumulation (antiPgp activity) to its intrinsic cellular toxicity;. It counts as functional, Homo sapiens. In a few lines:
(§4)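 Ratio IC50/EC50 of crystal violet cytotoxicity (5-day exposure) IC50 to the EC50 for DOX or [³H] VBL accumulation (3 h, 4 μM DOX or 5 nM VBL) in MDA435/LCC6 and MDA435/LCC6^MDR1 cells. Where no IC50 was reached, the highest non-toxic concentration tested, limited by solubility, was used.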

For experiment [13], the system named is Breast cancer cell line. Description: Potency relative to progesterone in reducing the difference in reversing of [3H]VBL accumulation between MDA-435/LCC6 and MDA-435/LCC6-MDRI cells. It counts as functional, Homo sapiens. In a few lines: as §3
For experiment [14], the target named is ATP-dependent translocase ABCB1 (Homo sapiens, UniProt P08183). Description: TP_TRANSPORTER: reversal of Vinblastine accumulation (Vinblastine: 0.005 uM) in MDA435/LCC6 MDR1 cells. It counts as functional, cell-based, MDA-MB-435/LCC6 MDR1. In a few lines: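 VBL (5 nM) with test compound at five concentrations, in triplicate. Cells were rinsed with ice-cold 0.15 M NaCl and PBS, dried, trypsinized, and counted by scintillation; accumulation was corrected for cell number.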

A short description of experiment [15]: Growth inhibitory activity on MDA-435/LCC6-MDRI ([…]) human breast cancer cells. Type of experiment: functional, cell-based. Particulars: Cancer cell lines. In outline:
(§5)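 Cells exposed 24 h after plating to test agents at several concentrations for 5 days. Crystal violet (0.5% in 25% methanol) fix/stain, dye extracted in 0.1 M sodium citrate/25% methanol, absorbance at 540 nm as percent of untreated controls.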

For experiment [16], the system named is Breast cancer cell line. Description: Ratio of effect of compound on VBL accumulation (antiPgp activity) to its intrinsic cellular toxicity. Type of experiment: functional, Homo sapiens. In a few lines:
as §4

Experiment [17] is described as follows: Growth inhibitory activity on MDA-435/LCC6 ([…]) human breast cancer cells. It counts as functional, cell-based. To be noted: Cancer cell lines. In outline:
as §5

Experiment [18] can be described thus: Potency relative to progesterone in reversing of DOX accumulation in MDA-435/LCC6 (Pgp-negative)cells; Not determined. Type of experiment: functional, Homo sapiens.
The test system of experiment [19] is Breast cancer cell line. Kind of experiment: Ratio of effect of compound on DOX accumulation (antiPgp activity) to its intrinsic cellular toxicity. Type of experiment: functional, Homo sapiens. In a few lines: as §4
The test system of experiment [20] is Breast cancer cell line. Description: Concentration that reduces the difference in reversal of DOX accumulation between MDA-435/LCC6 and MDA-435/LCC6-MDRI cells by 50%. It counts as functional, cell-based. To be noted: Homo sapiens. In outline:
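Ice-cold NaCl wash, overnight 20% TCA extraction at 4 °C in dark, fluorescence ex 500/em 580 nm against DOX standard curve, normalized to cell number.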

Chain of ATP-dependent translocase ABCB1 (P08183 whole entry): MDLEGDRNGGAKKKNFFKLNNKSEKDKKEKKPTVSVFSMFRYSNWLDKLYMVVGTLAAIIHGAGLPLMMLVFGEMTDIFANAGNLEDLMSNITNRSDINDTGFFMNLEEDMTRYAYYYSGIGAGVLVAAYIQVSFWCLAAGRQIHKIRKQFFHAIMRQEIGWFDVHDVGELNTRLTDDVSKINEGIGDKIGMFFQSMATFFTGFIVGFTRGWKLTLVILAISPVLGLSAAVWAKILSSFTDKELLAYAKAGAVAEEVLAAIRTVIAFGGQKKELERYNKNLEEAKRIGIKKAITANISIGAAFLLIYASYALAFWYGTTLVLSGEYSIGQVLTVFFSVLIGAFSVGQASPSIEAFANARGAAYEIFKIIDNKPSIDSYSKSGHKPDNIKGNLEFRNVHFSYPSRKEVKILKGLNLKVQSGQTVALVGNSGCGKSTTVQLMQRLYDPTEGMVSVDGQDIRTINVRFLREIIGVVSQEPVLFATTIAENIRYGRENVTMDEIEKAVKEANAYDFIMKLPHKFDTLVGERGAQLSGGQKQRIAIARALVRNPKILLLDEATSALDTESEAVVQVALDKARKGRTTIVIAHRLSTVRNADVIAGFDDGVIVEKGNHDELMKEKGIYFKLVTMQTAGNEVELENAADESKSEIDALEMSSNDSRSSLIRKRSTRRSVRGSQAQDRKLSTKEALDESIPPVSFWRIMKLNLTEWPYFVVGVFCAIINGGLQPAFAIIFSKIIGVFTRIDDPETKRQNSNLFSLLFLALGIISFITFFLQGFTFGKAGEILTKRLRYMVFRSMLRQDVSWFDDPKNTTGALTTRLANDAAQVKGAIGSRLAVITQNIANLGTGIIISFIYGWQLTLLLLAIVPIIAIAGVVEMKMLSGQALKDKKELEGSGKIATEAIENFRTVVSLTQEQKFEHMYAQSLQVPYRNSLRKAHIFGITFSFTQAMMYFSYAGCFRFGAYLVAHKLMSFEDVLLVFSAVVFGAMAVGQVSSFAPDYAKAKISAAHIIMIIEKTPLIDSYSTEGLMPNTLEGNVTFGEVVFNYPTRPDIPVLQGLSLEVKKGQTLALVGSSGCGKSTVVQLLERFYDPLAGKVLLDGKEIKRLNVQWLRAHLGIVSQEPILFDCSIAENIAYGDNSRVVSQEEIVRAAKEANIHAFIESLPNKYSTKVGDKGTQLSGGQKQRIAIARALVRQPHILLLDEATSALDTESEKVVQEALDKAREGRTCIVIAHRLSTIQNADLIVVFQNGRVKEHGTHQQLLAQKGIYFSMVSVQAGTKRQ

What is called EC50 is the concentration that produces a half-maximal response. For orientation: IC50 means the point on the concentration scale where inhibition reaches its midpoint. Take `CC(=O)[C@H]1CCC2C3C(CC[C@@]21C)[C@@]1(C)CCC(=O)C=C1C[C@H]3Sc1ccc(NC(=O)NS(=O)(=O)c2ccc(C)cc2)cc1` (stereo partly drawn): the EC50 with Breast cancer cell line [1] was found to be 34.8 µM; in the experiment with Breast cancer cell line [4], 14.7 µM; in [5], 33.4 µM; in [9], 37 µM. Also, the Relative potency came out at 0.6 in experiment [2], 1.5 in the experiment with Breast cancer cell line [6], 1.1 in experiment [8] and 0.5 in the experiment with Breast cancer cell line [13]. Further, the IC50 stood at 22.1 µM in experiment [3] and 38.2 µM in experiment [11]. Besides, the Relative resistance with Breast cancer cell line [7] was 1.7. The Ratio with Breast cancer cell line [10] is listed as 0.7; with Breast cancer cell line [12], 0.6.
As to `CC(=O)C1CCC2C3C(CC[C@]12C)[C@@]1(C)CCC(=O)C=C1C[C@H]3Sc1ccc(NC(=O)NCCCl)cc1` (stereo partly drawn), the 50% effective concentration (EC50) in the experiment with Breast cancer cell line [1] was determined as 0.8 µM; in the experiment on Breast cancer cell line [4] it was 0.6 µM; in experiment [5], 0.9 µM; in [9], 0.7 µM. Further, the Relative potency in experiment [2] was determined as 23.5; with Breast cancer cell line [6], 40.5; in experiment [8], 60.2; in the experiment on Breast cancer cell line [13], 22.5. Besides, the half-maximal inhibitory concentration (IC50) in experiment [3] was 3.2 µM; in experiment [11], 7.3 µM. The Relative resistance with Breast cancer cell line [7] was 2.2. Moreover, the Ratio in the experiment on Breast cancer cell line [10] is on record as 3.6; in the experiment on Breast cancer cell line [12], 3.2.
As to `CC(=O)C1CC[C@H]2[C@@H]3[C@H](Sc4ccc(NC(=O)N[C@H](C)c5ccccc5)cc4)CC4=CC(=O)CC[C@]4(C)[C@H]3CC[C@]12C` (stereo partly drawn), the concentration giving a half-maximal response (EC50) in experiment [14] was found to be 0.7 µM.
Take `CCNC(=O)Nc1ccc(S[C@@H]2CC3=CC(=O)CC[C@]3(C)C3CC[C@]4(C)C(C(C)=O)CCC4C32)cc1` (stereo partly drawn): the EC50 with Breast cancer cell line [1] was 1.3 µM; with Breast cancer cell line [4], 0.7 µM; in experiment [5], 1.5 µM; in experiment [9], 1 µM. Further, the Relative potency is on record as 14 in [2], 31.3 in the experiment with Breast cancer cell line [6], 14.2 in the experiment on Breast cancer cell line [13] and 42.7 in experiment [18]. The half-inhibitory concentration (IC50) in [15] and in experiment [17] was greater than 20 µM in each case. Besides, the Ratio is recorded as greater than 13.3 in the experiment on Breast cancer cell line [16] and greater than 20 in the experiment on Breast cancer cell line [12].
For `CC(=O)[C@H]1CCC2C3C(CC[C@@]21C)[C@@]1(C)CCC(=O)C=C1C[C@H]3Sc1ccc(NC(=O)N[C@H](C)c2ccccc2)cc1` (stereo partly drawn), the EC50 came to 0.8 µM in the experiment on Breast cancer cell line [1], 0.6 µM with Breast cancer cell line [4], 0.7 µM in experiment [5] and 0.9 µM in [9]. For the same compound, the Relative potency in experiment [2] came out at 28.2; in the experiment with Breast cancer cell line [6], 37.2; in [8], 44.8; in the experiment with Breast cancer cell line [13] it was 24.5. The IC50 in experiment [15] and in experiment [17] was greater than 20 µM throughout. Moreover, the Ratio in the experiment with Breast cancer cell line [16] is recorded as greater than 28.6; in the experiment on Breast cancer cell line [19], greater than 22.2.
On to `COc1ccc(CCN(C)CCCC(C#N)(c2ccc(OC)c(OC)c2)C(C)C)cc1OC` (stereo not drawn), for which the EC50 in the experiment with Breast cancer cell line [1] worked out at 1.2 µM; in the experiment on Breast cancer cell line [4], 2.4 µM; in experiment [9], 4.1 µM. For the same compound, the IC50 in experiment [3] turned out to be 65.8 µM; in experiment [11] it was 63.4 µM.
As to `C/C=C/C[C@@H](C)[C@@H](O)[C@H]1C(=O)N[C@@H](CC)C(=O)N(C)CC(=O)N(C)[C@@H](CC(C)C)C(=O)N[C@@H](C(C)C)C(=O)N(C)[C@@H](CC(C)C)C(=O)N[C@@H](C)C(=O)N[C@H](C)C(=O)N(C)[C@@H](CC(C)C)C(=O)N(C)[C@@H](CC(C)C)C(=O)N(C)[C@@H](C(C)C)C(=O)N1C` [CYCLOSPORINE], in the experiment on Breast cancer cell line [4], the EC50 came to 0.5 µM.
Regarding `CC(=O)[C@H]1CC[C@H]2[C@@H]3CCC4=CC(=O)CC[C@]4(C)[C@H]3CC[C@]12C` [PROGESTERONE], the concentration giving a half-maximal response (EC50) was 18.7 µM in the experiment on Breast cancer cell line [1], 21 µM in experiment [5], 42.2 µM in experiment [9] and 22.3 µM in the experiment with Breast cancer cell line [20]. Further, the IC50 in experiment [3] was determined as 27.4 µM; in experiment [11], 36.4 µM.
